# Results reported in ChEMBL document CHEMBL4321861, “An Underlying Mechanism of Dual Wnt Inhibition and AMPK Activation: Mitochondrial Uncouplers Masquerading as Wnt Inhibitors” (J Med Chem, 2019).
# The source made the active and inactive calls. No cut-off for these calls is given here.
# What was measured:
# Homo sapiens [1] = organism: Homo sapiens; experiment: Inhibition of Wnt in human DLD1 cells assessed as reduction in c-Myc expression at 1 to 3 uM by Western blot analysis; type: cell-based
# Method in brief: (§1)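 Colorectal cancer cells (DLD-1, LS174T, SW620) treated with a compound dose series in DMSO. Lysates immunoblotted for Axin2, c-Myc and cyclin D1. At least three independent repeats.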
# DLD-1 [2] = experiment: Uncoupling of mitochondrial oxidative phosphorylation in human DLD1 cells assessed as increase in oxygen consumption rate at 3 uM in presence of oligomycin A by seahorse XFe96 analyser based assay; conditions: Mitochondria
# Method in brief: (§2)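 DLD-1 cells, about 3×10^4 per XF96 well, in XF medium with 25 mM glucose and 1 mM pyruvate. Mito stress sequence: oligomycin A 1 μM, then test compound 3 μM in DMSO in place of FCCP (FCCP 1 μM as control), then rotenone/antimycin A 1 μM each. Oxygen consumption rate recorded.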
# LS174T [3] = experiment: Inhibition of Wnt in human LS174T cells assessed as reduction in cyclin-D1 expression at 1 uM by Western blot analysis; type: cell-based; method in brief: as §1
# LS174T [4] = experiment: Inhibition of Wnt in human LS174T cells assessed as reduction in Axin2 expression at 1 uM by Western blot analysis; type: cell-based; method in brief: as §1
# LS174T [5] = experiment: Induction of mitochondrial membrane potential disruption in human LS174T cells at 3 uM measured after 2 hrs by TMRM staining based fluorescence microscopic analysis; conditions: Mitochondria
# Method in brief: (§3)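 Cells grown one day in 24-well plates: DLD-1 in DMEM + 10% serum, LS174T in RPMI1640 + 5% serum. Treated 2 h with compound in DMSO or DMSO, then stained with 100 nM TMRM for 15 min. Rinsed once with PBS and imaged by fluorescence microscopy at 568 nm.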
# DLD-1 [6] = experiment: Induction of mitochondrial dysfunction in human DLD1 cells assessed as reduction in mitochondrial ATP production at 3 uM by Seahorse XF real-time assay; conditions: Mitochondria
# Method in brief: (§4)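 About 3×10^4 cells seeded per well in XF96 plates. Next day medium switched to Seahorse XF medium with 25 mM glucose and 1 mM pyruvate. Compound given at 3 μM in DMSO; FCCP 1 μM as reference. Mitochondrial and glycolytic ATP production rates measured by XF Real-Time ATP Rate Assay.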
# Homo sapiens [7] = organism: Homo sapiens; experiment: Inhibition of Wnt in human DLD1 cells assessed as reduction in Axin2 expression at 1 to 3 uM by Western blot analysis; type: cell-based; method in brief: as §1
# LS174T [8] = experiment: Induction of mitochondrial dysfunction in human LS174T cells assessed as reduction in mitochondrial ATP production at 3 uM by Seahorse XF real-time assay; conditions: Mitochondria; method in brief: as §4
# HEK293 [9] = experiment: Inhibition of LiCl-activated Wnt signaling in HEK293 cells at 0.5 uM by TOPFlash reporter gene assay; type: cell-based; conditions: Homo sapiens
# Method in brief: (§5)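 Stable HEK293T Super 8xTOPFlash reporter line (pGL4.83 backbone, puromycin-selected), stimulated with 25 mM LiCl to stabilize β-catenin. Treated with compound in DMSO or DMSO. Luciferase read in 96- or 24-well format. AMPK inhibitor compound C used at 5 μM where applied. At least three independent repeats.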
# LS174T [10] = experiment: Induction of mitochondrial dysfunction in human LS174T cells assessed as increase in glycolytic ATP production at 3 uM by Seahorse XF real-time assay; conditions: Mitochondria; method in brief: as §4
# [11] = molecular target: T1, AMP-activated protein kinase, AMPK (Homo sapiens) (UniProt P54646+O43741+P54619+Q9UGJ0+Q9Y478+Q13131+Q9UGI9); experiment: Activation of AMPK in human LS174T cells assessed as increase in AMPK phosphorylation at T172 residue at 3 uM by Western blot analysis; type: cell-based
# Method in brief: (§6)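 Cells lysed in 50 mM HEPES, 100 mM NaCl, 2 mM EDTA, 1% glycerol, 50 mM NaF, 1 mM Na3VO4, 1% Triton X-100 with protease inhibitors. Western blot probed for total and phospho-AMPK and total and phospho-ACC, with actin loading control. Compounds given in DMSO. At least three independent repeats.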
# DLD-1 [12] = experiment: Induction of mitochondrial membrane potential disruption in human DLD1 cells at 3 uM measured after 2 hrs by TMRM staining based fluorescence microscopic analysis; conditions: Mitochondria; method in brief: as §3
# HEK293 [13] = experiment: Inhibition of LiCl-activated Wnt signaling in HEK293 cells at 3 uM in presence of AMPK inhibitor compound C by TOPFlash reporter gene assay; type: cell-based; conditions: Homo sapiens; method in brief: as §5
# DLD-1 [14] = experiment: Induction of mitochondrial dysfunction in human DLD1 cells assessed as increase in glycolytic ATP production at 3 uM by Seahorse XF real-time assay; conditions: Mitochondria; method in brief: as §4
# HEK293 [15] = experiment: Effect on FOP reporter expression in LiCl-induced HEK293T cells incubated for 24 hrs by luciferase reporter gene assay; type: functional, cell-based; conditions: Homo sapiens
# Method in brief: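 HEK293T cells transiently transfected with Super 8x TOPFlash or 8x FOPFlash plus control Renilla reporter. Wnt signaling activated with LiCl or Wnt3A. Cells treated with DMSO or compound in DMSO. Luciferase activity read.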
# [16] = molecular target: T1, AMP-activated protein kinase, AMPK (Homo sapiens); experiment: Activation of AMPK in human LS174T cells assessed as […] phosphorylation at S79 residue at 3 uM by Western blot analysis; type: cell-based; method in brief: as §6
# LS174T [17] = experiment: Inhibition of Wnt in human LS174T cells assessed as reduction in c-Myc expression at 1 uM by Western blot analysis; type: cell-based; method in brief: as §1
# DLD-1 [18] = experiment: Uncoupling of mitochondrial oxidative phosphorylation in human DLD1 cells at 3 uM in presence of oligomycin A by seahorse XFe96 analyser based assay; conditions: Mitochondria; method in brief: as §2
# Homo sapiens [19] = organism: Homo sapiens; experiment: Inhibition of Wnt in human DLD1 cells assessed as reduction in cyclin-D1 expression at 1 to 3 uM by Western blot analysis; type: cell-based; method in brief: as §1
# Homo sapiens [20] = organism: Homo sapiens; experiment: Inhibition of Wnt in human SW620 cells assessed as reduction in Axin2 expression at 1 uM by Western blot analysis; type: cell-based; method in brief: as §1
# Homo sapiens [21] = organism: Homo sapiens; experiment: Inhibition of Wnt in human SW620 cells assessed as reduction in cyclin-D1 expression at 1 uM by Western blot analysis; type: cell-based; method in brief: as §1
# LS174T [22] = experiment: Cytotoxicity against human LS174T cells assessed as reduction in cell viability by Vi-Cell XR cell viability analyzer-based assay; type: functional
# Method in brief: (§7)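 Colon cancer cells plated at 3.5×10^4 per well in 12-well plates. LS174T were in EMEM + 10% FBS; DLD-1 were in DMEM + 10% FBS. After 24 h, compound in DMSO added (DMSO control). Cell number and viability counted on a Vi-Cell XR analyzer. Triplicate wells.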
# Homo sapiens [23] = organism: Homo sapiens; experiment: Inhibition of Wnt in human SW620 cells assessed as reduction in c-Myc expression at 1 uM by Western blot analysis; type: cell-based; method in brief: as §1
# LS174T [24] = experiment: Inhibition of LiCl-induced Wnt signaling in human LS174T cells assessed as reduction in beta-catenin accumulation; type: cell-based
# DLD-1 [25] = experiment: Cytotoxicity against human DLD1 cells assessed as reduction in cell viability by Vi-Cell XR cell viability analyzer-based assay; type: functional; method in brief: as §7
# [26] = molecular target: T1, AMP-activated protein kinase, AMPK (Homo sapiens); experiment: Activation of AMPK (unknown origin) assessed as increase in AMPK phosphorylation at T172 residue at 3 uM by Western blot analysis; type: protein-complex assay; method in brief: as §6
# [27] = molecular target: T1, AMP-activated protein kinase, AMPK (Homo sapiens); experiment: Activation of AMPK (unknown origin) assessed as […] phosphorylation at S79 residue at 3 uM by Western blot analysis; type: protein-complex assay; method in brief: as §6
# HEK293 [28] = experiment: Inhibition of LiCl-activated Wnt signaling in HEK293 cells at 3 uM by TOPFlash reporter gene assay; type: cell-based; conditions: Homo sapiens; method in brief: as §5
# Liver [29] = experiment: Uncoupling of mitochondrial oxidative phosphorylation in mouse liver mitochondria assessed as increase in oxygen consumption rate at 1 to 5 uM in presence of oligomycin A by seahorse XFe96 analyser based assay
# Method in brief: (§8)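 Mouse liver mitochondria isolated by differential centrifugation in mannitol/sucrose/HEPES/EGTA buffer, pH 7.2. Loaded at 6 μg/well in KCl/HEPES/MgCl2/KH2PO4 respiration buffer, pH 7.2, at 37 °C. OCR measured on XFe96.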
# HEK293 [30] = experiment: Inhibition of LiCl-activated Wnt signaling in HEK293 cells at 10 uM by TOPFlash reporter gene assay; type: cell-based; conditions: Homo sapiens; method in brief: as §5
# Liver [31] = experiment: Uncoupling of mitochondrial oxidative phosphorylation in mouse liver mitochondria assessed as increase in oxygen consumption rate in presence of oligomycin A by seahorse XFe96 analyser based assay; method in brief: as §8
# LS174T [32] = experiment: Induction of mitochondrial membrane potential disruption in human LS174T cells measured after 2 hrs by TMRM staining based fluorescence microscopic analysis; conditions: Mitochondria; method in brief: as §3
# [33] = molecular target: T1, AMP-activated protein kinase, AMPK (Homo sapiens); experiment: Activation of AMPK in human LS174T cells assessed as increase in AMPK phosphorylation at T172 residue at 3 uM measured within 15 mins by Western blot analysis; type: cell-based; method in brief: as §6
# [34] = molecular target: T1, AMP-activated protein kinase, AMPK (Homo sapiens); experiment: Activation of AMPK in human LS174T cells assessed as […] phosphorylation at S79 residue at 3 uM measured within 15 mins by Western blot analysis; type: cell-based; method in brief: as §6
# DLD-1 [35] = experiment: Induction of mitochondrial membrane potential disruption in human DLD1 cells measured after 2 hrs by TMRM staining based fluorescence microscopic analysis; conditions: Mitochondria; method in brief: as §3
# DLD-1 [36] = experiment: Inhibition of mitochondrial oxidative phosphorylation in human DLD1 cells assessed as reduction in oxygen consumption rate by seahorse XFe96 analyser based assay; conditions: Mitochondria
# Method in brief: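 DLD-1 cells, ~3×10^4 per well, seeded a day ahead; medium switched to Seahorse XF modified medium with 25 mM glucose and 1 mM pyruvate. Mitochondrial stress test: 1 μM oligomycin A, test compound in DMSO in place of FCCP, then 1.0 μM rotenone plus 1.0 μM antimycin A. OCR recorded; ATP production rate by real-time ATP rate assay.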
structure (smiles),measurement,setting,value
O=C(Nc1nnc(C(F)(F)F)s1)NC(CC(F)(F)F)(C(F)(F)F)C(F)(F)F,inhibition,Homo sapiens [1],Active
same,Activity,DLD-1 [2],Active
same,inhibition,LS174T [3],Active
same,inhibition,LS174T [4],Active
same,Activity,LS174T [5],Active
same,Activity,DLD-1 [6],Active
same,inhibition,Homo sapiens [7],Active
same,Activity,LS174T [8],Active
same,inhibition,HEK293 [9],inactive
same,Activity,LS174T [10],Active
same,Activity,[11],Active
same,Activity,DLD-1 [12],Active
same,inhibition,HEK293 [13],Active
same,Activity,DLD-1 [14],Active
same,Activity,HEK293 [15],inactive
same,Activity,[16],Active
same,inhibition,LS174T [17],Active
same,Activity,DLD-1 [18],Active
same,inhibition,Homo sapiens [19],Active
same,inhibition,Homo sapiens [20],Active
same,inhibition,Homo sapiens [21],Active
same,IC50,LS174T [22],0.8 µM
same,inhibition,Homo sapiens [23],Active
same,inhibition,LS174T [24],Active
same,IC50,DLD-1 [25],0.96 µM
CN(c1ccc([N+](=O)[O-])c2ccccc12)S(=O)(=O)c1cc(Cl)ccc1Cl,Activity,DLD-1 [2],inactive
same,Activity,[26],inactive
same,Activity,[27],inactive
same,inhibition,HEK293 [28],inactive
same,Activity,Liver [29],inactive
N#Cc1c(O)c2c(-c3ccc(-c4ccccc4O)cc3)csc2[nH]c1=O,inhibition,HEK293 [30],inactive
Cc1cc([N+](=O)[O-])ccc1NS(=O)(=O)c1cc(Cl)ccc1Cl,Activity,DLD-1 [2],Active
same,Activity,Liver [31],Dose-dependent effect
same,Activity,DLD-1 [6],Active
same,Activity,LS174T [8],Active
same,Activity,LS174T [10],Active
same,Activity,LS174T [32],Active
same,Activity,[33],Active
same,Activity,DLD-1 [14],Active
same,Activity,[34],Active
same,Activity,DLD-1 [35],Active
same,Activity,DLD-1 [18],Active
same,inhibition,LS174T [24],Active
C=C(C)[C@H]1Cc2c(ccc3c2O[C@@H]2COc4cc(OC)c(OC)cc4[C@@H]2C3=O)O1,inhibition,DLD-1 [36],Active
CC[C@@H]1/C=C/C=C/C[C@H](C)[C@@H](O)[C@](C)(O)C(=O)[C@H](C)[C@@H](O)[C@H](C)C(=O)[C@H](C)[C@@H](O)[C@H](C)/C=C/C(=O)O[C@H]2[C@@H](C)[C@@H](CC1)O[C@@]1(CC[C@@H](C)[C@@H](C[C@@H](C)O)O1)[C@@H]2C,inhibition,DLD-1 [36],Active
